SMILES strings stand for the structures.

Series [1] deals with L5178Y. Description: Antiproliferative activity against mouse L5178Y cells assessed as reduction in cell viability incubated for 72 hrs by MTT assay. The format is functional, cell-based. The essentials: (§1)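 Parental L5178Y or human ABCB1-transfected L5178Y MDR subline kept under 60 ng mL−1 colchicine selection; McCoy's 5A, 10% heat-inactivated horse serum, 37 °C. 6 × 10^3 cells/well exposed to 2-fold serial dilutions from 100 μM for 72 h. MTT 4 h, SDS overnight, OD 540/630 nm. Triplicate; IC50 from curve fitting, mean ± SD.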
(In general: Tetrazolium dyes change colour on reduction, which living cells bring about.)

Series [2] relates to L5178Y. Description: Reversal of multidrug resistance in multidrug resistant mouse L5178Y cells transfected with human ABCB1 assessed as reduction in cell viability incubated for 72 hrs by MTT assay. The series is classed as functional, cell-based. The procedure, abridged:
as §1

Series [3] in a line: Resistance ratio of IC50 for antiproliferative activity against multidrug resistant mouse L5178Y cells transfected with human ABCB1 to IC50 for antiproliferative activity against mouse L5178Y cells. The series is classed as functional. The procedure, abridged: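 RR = IC50(MDR)/IC50(PAR), IC50s from the 72 h MTT assay: 2-fold dilutions from 100 μM, 6 × 10^3 cells/well, triplicate. Collateral sensitivity taken as RR < 0.5; RR < 1 counted as selectivity toward resistant cells.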

The target in series [4] is T1, ATP-dependent translocase ABCB1 (Homo sapiens, UniProt P08183). Description: Modulation of human P-gp transfected in mouse L5178Y cells assessed as change in Rhodamine-123 efflux by measuring fluorescence activity ratio at 2 uM pretreated for 10 mins followed by Rhodamine-123 challenge for 20 mins by flow cytometry relative to parental mouse L5178Y cells. The format is cell-based. To be noted: 0.5 h, time 30 min. The procedure, abridged:
(§2)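 PAR and MDR cells at 2 × 10^6 cells/mL in serum-free McCoy's 5A. Compound given 10 min at room temperature, then rhodamine-123 (5.2 μM final) for 20 min at 37 °C. Washed twice, resuspended in PBS, mean FL-1 read by flow cytometry. FAR = (MDR treated/untreated)/(PAR treated/untreated). Verapamil 20 μM positive control, DMSO 2% solvent control.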
On the technique in general: In flow cytometry, cells or beads pass a laser one at a time.

Series [5] addresses T1, ATP-dependent translocase ABCB1. Put plainly: Modulation of human P-gp transfected in mouse L5178Y cells assessed as change in Rhodamine-123 efflux by measuring fluorescence activity ratio at 20 uM pretreated for 10 mins followed by Rhodamine-123 challenge for 20 mins by flow cytometry relative to parental mouse L5178Y cells. The format is cell-based. To be noted: 0.5 h, time 30 min.

The target is the same in series [6]. Description: Modulation of human P-gp transfected in mouse L5178Y cells assessed as change in Rhodamine-123 efflux by measuring fluorescence activity ratio at 0.2 uM pretreated for 10 mins followed by Rhodamine-123 challenge for 20 mins by flow cytometry relative to parental mouse L5178Y cells. The format is cell-based. To be noted: 0.5 h, time 30 min. The essentials:
as §2

Series [7] has as its system L5178Y. Put plainly: Synergistic antiproliferative activity against multidrug resistant mouse L5178Y cells transfected with human ABCB1 assessed as combination index incubated for 72 hrs in presence of doxorubicin by MTT assay. The series is classed as functional. The essentials:
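Checkerboard in MDR cells, 6 × 10^3 cells/well. Doxorubicin in serial dilutions from 8.6 μM, crossed with modifier dilutions whose start level was set from its IC50. 72 h at 37 °C under CO2, growth read by MTT. Curves fitted by the median-effect equation; CI reported at 50% inhibition, mean ± SD.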

T1 sequence (P08183 whole entry): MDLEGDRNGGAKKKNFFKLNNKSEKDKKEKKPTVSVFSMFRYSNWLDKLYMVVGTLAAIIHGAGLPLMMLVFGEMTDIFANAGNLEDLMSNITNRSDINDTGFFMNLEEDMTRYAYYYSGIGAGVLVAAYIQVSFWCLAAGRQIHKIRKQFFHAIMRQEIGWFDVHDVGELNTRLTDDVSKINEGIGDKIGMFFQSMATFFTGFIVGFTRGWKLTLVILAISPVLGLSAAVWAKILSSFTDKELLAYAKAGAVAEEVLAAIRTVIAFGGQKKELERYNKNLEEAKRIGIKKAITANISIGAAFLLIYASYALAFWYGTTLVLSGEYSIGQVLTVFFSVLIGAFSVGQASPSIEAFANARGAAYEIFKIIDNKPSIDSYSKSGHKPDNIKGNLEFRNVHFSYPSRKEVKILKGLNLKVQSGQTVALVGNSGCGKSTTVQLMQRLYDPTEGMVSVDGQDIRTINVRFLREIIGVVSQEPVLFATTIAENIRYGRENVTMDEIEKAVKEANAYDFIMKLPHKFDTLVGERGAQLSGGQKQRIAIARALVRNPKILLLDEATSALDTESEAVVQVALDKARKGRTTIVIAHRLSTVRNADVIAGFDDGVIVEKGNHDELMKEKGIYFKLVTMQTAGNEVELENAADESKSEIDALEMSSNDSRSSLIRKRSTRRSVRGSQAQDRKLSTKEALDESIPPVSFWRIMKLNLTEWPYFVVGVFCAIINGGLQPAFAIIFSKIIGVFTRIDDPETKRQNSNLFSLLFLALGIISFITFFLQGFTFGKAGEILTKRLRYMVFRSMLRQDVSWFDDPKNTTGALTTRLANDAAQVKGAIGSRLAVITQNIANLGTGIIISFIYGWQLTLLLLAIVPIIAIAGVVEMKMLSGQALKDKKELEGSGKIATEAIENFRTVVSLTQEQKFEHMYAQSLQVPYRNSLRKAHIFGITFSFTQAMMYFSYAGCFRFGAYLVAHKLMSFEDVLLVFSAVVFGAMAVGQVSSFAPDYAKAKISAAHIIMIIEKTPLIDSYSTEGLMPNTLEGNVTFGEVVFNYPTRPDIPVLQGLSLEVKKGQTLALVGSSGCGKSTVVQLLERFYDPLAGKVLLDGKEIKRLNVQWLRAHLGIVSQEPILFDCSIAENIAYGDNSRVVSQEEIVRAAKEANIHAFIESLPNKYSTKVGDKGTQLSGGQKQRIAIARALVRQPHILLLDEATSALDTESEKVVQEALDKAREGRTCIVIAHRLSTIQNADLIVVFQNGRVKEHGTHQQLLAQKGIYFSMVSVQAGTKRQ

On to `C=C1CC[C@@H]2[C@](C)(COC(C)=O)[C@H](OC(C)=O)CC[C@@]2(C)[C@@H]1C/C=C1/C(=O)OC[C@H]1OC(C)=O`, for which the IC50 in series [1] came to 13.3 µM; in series [2], 19.2 µM. Moreover, the Ratio in series [3] amounted to 1.45; in series [4] it was 1.95; in series [5], 38.65.
For `C=C1CC[C@@H]2[C@](C)(COC(C)=O)[C@H](OC(C)=O)CC[C@@]2(C)[C@@H]1C[C@H](NNC(=O)c1ccc(Cl)cc1)C1=CCOC1=O`, the IC50 in series [1] stood at 14.2 µM; in series [2], 9.04 µM. The figures for the Ratio in series [3], in series [4] and in series [6] were 0.64, 3.36 and 1.56, respectively. Moreover, the CI in series [7] is listed as less than 1.
As to `C=C1CC[C@@H]2[C@](C)(COC(C)=O)[C@H](OC(C)=O)CC[C@@]2(C)[C@@H]1C[C@H](NNC(=S)Nc1cccc2ccccc12)C1=CCOC1=O`, the results for the concentration for half-maximal inhibition (IC50) in series [1] and in series [2] were 52.9 µM and 51.3 µM, respectively. Further, the Ratio in series [3] is reported as 0.97; in series [4] it was 14.29; in series [5], 33.46.
Regarding `C=C1CC[C@@H]2[C@](C)(COC(C)=O)[C@H](OC(C)=O)CC[C@@]2(C)[C@@H]1C[C@H](NNC(=S)Nc1ccccc1)C1=CCOC1=O`, the half-maximal inhibitory concentration (IC50) was 51.7 µM in series [1] and greater than 100 µM in series [2]. For the same compound, the Ratio in series [4] is listed as 7.9; in series [5] it was 55.07.
For `C=C1CC[C@@H]2[C@](C)(COC(C)=O)[C@H](OC(C)=O)CC[C@@]2(C)[C@@H]1C[C@H](NNC(=O)c1ccc(N)cc1)C1=CCOC1=O`, the IC50 was 12.3 µM in series [1] and 5.47 µM in series [2]. Further, the Ratio in series [3] worked out at 0.44; in series [4], 0.48; in series [6], 0.48. The CI in series [7] is listed as less than 1.
`C=C1CC[C@@H]2[C@](C)(COC(C)=O)[C@H](OC(C)=O)CC[C@@]2(C)[C@@H]1C[C@H](NNC(=S)Nc1ccc([N+](=O)[O-])cc1)C1=CCOC1=O`: the half-maximal inhibitory concentration (IC50) in series [1] came out at 16.1 µM; in series [2], 54.8 µM. Besides, the values for the Ratio in series [3], in series [4] and in series [5] were 3.4, 27.27 and 51.95, respectively.
Consider `C=C1CC[C@@H]2[C@](C)(COC(C)=O)[C@H](OC(C)=O)CC[C@@]2(C)[C@@H]1C[C@H](NNC(=S)Nc1ccc(C)cc1)C1=CCOC1=O`, for which the IC50 in series [1] worked out at 36.1 µM; in series [2] it was 47.4 µM. The Ratio in series [3] was 1.31; in series [4] it was 18.86; in series [5] it was 60.26.
The corresponding values for `C=C1CC[C@@H]2[C@](C)(COC(C)=O)[C@H](OC(C)=O)CC[C@@]2(C)[C@@H]1C[C@H](NNC(=S)Nc1ccccc1C)C1=CCOC1=O` are 56.9 µM, 81 µM, 1.42, 1.06 and 37.12.
On to `C=C1CC[C@@H]2[C@](C)(COC(C)=O)[C@H](OC(C)=O)CC[C@@]2(C)[C@@H]1C[C@H](NNC(=O)c1ccc(C(F)(F)F)cc1)C1=CCOC1=O`, for which the concentration for half-maximal inhibition (IC50) in series [1] stood at 6.74 µM; in series [2] it was 11.8 µM. Further, the Ratio in series [3] worked out at 1.75; in series [4] it was 2.27; in series [6] it was 0.37. The CI in series [7] is on record as less than 1.
Regarding `C=C1CC[C@@H]2[C@](C)(COC(C)=O)[C@H](OC(C)=O)CC[C@@]2(C)[C@@H]1C[C@H](NNC(=S)NC(C)(C)C)C1=CCOC1=O`, the concentration for half-maximal inhibition (IC50) in series [1] was 60.1 µM; in series [2], 54.2 µM. Also, the Ratio in series [3] worked out at 0.9; in series [4], 1.2; in series [5], 43.52.
With `C=C1CC[C@@H]2[C@](C)(COC(C)=O)[C@H](OC(C)=O)CC[C@@]2(C)[C@@H]1C[C@@H](NNC(=O)c1ccc(C(F)(F)F)cc1)C1=CCOC1=O`, the IC50 in series [1] amounted to 14.2 µM; in series [2], 15.3 µM. For the same compound, the Ratio in series [3] was found to be 1.08; in series [4] it was 5.19; in series [6] it was 1.63. For the same compound, the CI in series [7] was less than 1.
For `C=C1CC[C@@H]2[C@](C)(COC(C)=O)[C@H](OC(C)=O)CC[C@@]2(C)[C@@H]1C[C@H](NNC(=S)Nc1ccccc1F)C1=CCOC1=O`, the figures for the IC50 in series [1] and in series [2] were 52.6 µM and 70 µM, respectively. For the same compound, the Ratio in series [3] worked out at 1.33; in series [4], 1.03; in series [5], 79.33.
Turning to `C=C1CC[C@@H]2[C@](C)(COC(C)=O)[C@H](OC(C)=O)CC[C@@]2(C)[C@@H]1C[C@H](NNC(=O)OCc1ccc(OC)cc1)C1=CCOC1=O`, the IC50 was 17.7 µM in series [1] and 23.4 µM in series [2]. The Ratio came to 1.32 in series [3], 1.21 in series [4] and 64.99 in series [5]. Besides, the CI in series [7] is listed as less than 1.
For the compound `C=C1CC[C@@H]2[C@](C)(COC(C)=O)[C@H](OC(C)=O)CC[C@@]2(C)[C@@H]1C[C@H](NNC(=S)NCc1ccccc1)C1=CCOC1=O`, the IC50 in series [1] was found to be 66.9 µM; in series [2] it was 67.6 µM. The Ratio in series [3] was 1.01; in series [4], 1.71; in series [5] it was 57.14.
For `C=C1CC[C@@H]2[C@](C)(COC(C)=O)[C@H](OC(C)=O)CC[C@@]2(C)[C@@H]1C[C@H](NNC(=S)N(C)C)C1=CCOC1=O`, the concentration for half-maximal inhibition (IC50) in series [1] came out at 29.1 µM; in series [2], 40.9 µM. For the same compound, the Ratio in series [3] was 1.4; in series [4] it was 58.18; in series [5], 61.3.
As to `C=C1CC[C@@H]2[C@](C)(COC(C)=O)[C@H](OC(C)=O)CC[C@@]2(C)[C@@H]1C[C@H](NNC(=S)Nc1ccc(CC)cc1)C1=CCOC1=O`, the half-inhibitory concentration (IC50) was 38.9 µM in series [1] and greater than 100 µM in series [2]. The Ratio in series [4] was 61.3; in series [5], 79.48.
Turning to `C=C1CC[C@@H]2[C@](C)(COC(C)=O)[C@H](OC(C)=O)CC[C@@]2(C)[C@@H]1C[C@H](NNC(=S)NCc1ccco1)C1=CCOC1=O`, the IC50 in series [1] was determined as 50.1 µM; in series [2], 71.5 µM. The Ratio in series [3] was determined as 1.43; in series [4], 1.27; in series [5] it was 31.12.
Consider `C=C1CC[C@@H]2[C@](C)(COC(C)=O)[C@H](OC(C)=O)CC[C@@]2(C)[C@@H]1C[C@H](NNC(=S)NC)C1=CCOC1=O`, for which the 50% inhibitory concentration (IC50) came out at 44.4 µM in series [1] and 51.3 µM in series [2]. The results for the Ratio in series [3], in series [4] and in series [5] were 1.16, 0.88 and 41.85, respectively.
Turning to `C=C1CC[C@@H]2[C@](C)(COC(C)=O)[C@H](OC(C)=O)CC[C@@]2(C)[C@@H]1C[C@H](NNC(=S)NC1CCCCC1)C1=CCOC1=O`, the IC50 in series [1] is 75.7 µM; in series [2], 67.4 µM. The Ratio in series [3] is reported as 0.89; in series [4], 18.13; in series [5], 64.94.
The corresponding values for `C=C1CC[C@@H]2[C@](C)(COC(C)=O)[C@H](OC(C)=O)CC[C@@]2(C)[C@@H]1C[C@H](NNC(=S)NCCN1CCOCC1)C1=CCOC1=O` are 61.5 µM, 58.7 µM, 0.96, 1.37 and 50.23.
For the compound `C=C1CC[C@@H]2[C@](C)(COC(C)=O)[C@H](OC(C)=O)CC[C@@]2(C)[C@@H]1C[C@H](NNc1ccc(Br)cn1)C1=CCOC1=O`, the IC50 stood at 20.6 µM in series [1] and 12 µM in series [2]. In addition, the Ratio in series [3] turned out to be 0.58; in series [4], 16.12; in series [6], 2.34. Also, the CI in series [7] is given as 0.21.
With `C=C1CC[C@@H]2[C@](C)(CO)[C@H](O)CC[C@@]2(C)[C@@H]1C/C=C1/C(=O)OC[C@H]1O` [ANDROGRAPHOLIDE], the values for the half-maximal inhibitory concentration (IC50) in series [1] and in series [2] were 14.5 µM and 15 µM, respectively. In addition, the Ratio is recorded as 1.03 in series [3], 0.96 in series [4] and 0.82 in series [5]. Besides, the CI in series [7] is recorded as less than 1.
Regarding `COc1cccc2c1C(=O)c1c(O)c3c(c(O)c1C2=O)C[C@@](O)(C(=O)CO)C[C@@H]3O[C@H]1C[C@H](N)[C@H](O)[C@H](C)O1` [DOXORUBICIN], the IC50 in series [1] was 0.07 µM; in series [2], 6.82 µM. Also, the Ratio in series [3] stood at 95.43.

As a reminder, the IC50 is the concentration that gives 50% inhibition.

For the origin of these results see ChEMBL document CHEMBL5385967, “Nitrogen-containing andrographolide derivatives with multidrug resistance reversal effects in cancer cells” (RSC Med Chem, 2024).
